PfGluPho inh – PfG6PD (Plasmodium falciparum) enzyme inhibition; 0.78% of 350,000 active; PfGluPho enzyme, NADPH resazurin-diaphorase fluorescence; inhibition, % at 20 µM;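 active means inhibition reaching at least a set limit at 20 µM in the primary screen, cut at about 59% in these data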;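 further: 0% = DMSO wells with substrate and 100% = DMSO wells lacking glucose-6-phosphate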
A3A deaminase – inhibitors of human APOBEC3A DNA deaminase | P31941 | recombinant A3A, FAM/TAMRA ssDNA deamination fluorescence | inhibition, % at 20 µM | 0.41% of 330,000 active | AID 493011;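 active means at least 40% inhibition at 20 µM here, with at most 30% in a related deaminase screen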;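 further: plate controls were A3A with DMSO for no effect and wells lacking A3A enzyme for full effect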
Target sequence (P31941 whole entry, looked up): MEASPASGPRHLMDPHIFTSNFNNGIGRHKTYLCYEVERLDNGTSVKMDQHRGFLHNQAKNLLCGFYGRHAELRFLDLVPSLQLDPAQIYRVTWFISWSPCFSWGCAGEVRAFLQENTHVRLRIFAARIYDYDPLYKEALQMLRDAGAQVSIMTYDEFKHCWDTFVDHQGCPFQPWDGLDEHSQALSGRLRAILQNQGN
SUMO HTRF inh – SUMOylation inhibition | 0.36% of 290,000 active | HTRF SUMOylation assay, SAE1/SAE2 + UBC9, in vitro | inhibition, % at 35 µM | P63279; in the data active means inhibition above about 50%, passing the limit was not always enough
Target sequence (P63279 whole entry, looked up): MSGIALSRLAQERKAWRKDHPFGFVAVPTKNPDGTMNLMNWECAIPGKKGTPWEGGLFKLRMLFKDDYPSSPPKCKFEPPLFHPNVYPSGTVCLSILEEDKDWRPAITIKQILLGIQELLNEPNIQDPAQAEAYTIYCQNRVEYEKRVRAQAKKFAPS
M18AAP inhibitor – blocks P. falciparum M18 aspartyl aminopeptidase | recombinant PfM18AAP, H-Glu-NHMec fluorogenic cleavage | inhibition, % at 7.35 µM | 1.2% of 290,000 active;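 active means inhibition above the campaign mean inhibition over all tested compounds plus 3 SD, cut at about 28% in these data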;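 further: 0% = plate median of test compound wells and 100% = 2 mM ZnCl2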
HKDC1 inhibitor – blocks human hexokinase HKDC1 activity; Q2TB90; recombinant HKDC1, G6PDH/diaphorase resazurin coupled fluorescence; inhibition, % at 20 µM; 0.16% of 340,000 active;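 active means inhibition above about 35% when tested at 20 µM, limit read from the data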;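 further: plate controls were DMSO wells with enzyme for no effect and DMSO wells lacking enzyme for full effect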
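Test system: recombinant HKDC1 (HK5) hexokinase enzyme, produced in-house; Amount: enzyme 5 µg/mL final; Buffer or medium: Tris pH 8.0 buffer with MgCl2, Tween-20, BSA, BME; Reagent: glucose and ATP substrates; Doses: 20 µM test compound, 1% DMSO; Incubation: 90 min reaction incubation at room temperature, dark; Detection: resorufin fluorescence at 613 nm.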
APOBEC3G inh – blocks human APOBEC3G single-stranded DNA deamination. inhibition, % at 20 µM. recombinant A3G, ssDNA deamination FAM/TAMRA fluorescence. Q9HC16. 0.28% of 330,000 active;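 active means inhibition of at least 40% at 20 µM, with no more than 30% in the related APOBEC3A deaminase screen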;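 further: plate controls were DMSO wells with A3G for no effect and wells lacking A3G enzyme for full effect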
* hit, by the source's call; x = no result given. A selection: hits, their analogues and other compounds. The true share with any hit is near 2.4%.

SMILES	PfGluPho inh	A3A deaminase	SUMO HTRF inh	M18AAP inhibitor	HKDC1 inhibitor	APOBEC3G inh
S=C(NCc1ccccn1)Nc1cccc(Cl)c1	1	3	4	30*	-5	-1
Cc1cnc(NC(=O)CCNC(=O)c2ccccc2Cl)s1	4	0	5	-4	2	-5
CCc1c(C)c2cc(Cl)c(O)c(CN(C)C)c2oc1=O	7	-1	51*	11	-7	-7
O=c1/c(=C/c2ccccn2)sc2nc3ccccc3n12	14	-1	14	36*	-1	-4
CN1CC=C2C(C#N)=C(N)C(C#N)(C#N)[C@H](c3ccoc3)[C@H]2C1	-4	1	88*	21	0	0
O=c1[nH]c(-c2cccnc2)nc2ccccc12	9	5	13	1	1	-1
COc1ccc(-c2n[nH]c(=S)n2-c2ccc3c(c2)OCCO3)cc1	53	-2	-8	30*	-8	34
O=C(NNS(=O)(=O)c1ccc([N+](=O)[O-])cc1)C(=O)Nc1cccc(C(=O)O)c1	25	1	2	31*	3	-4
O=C(c1ccc(=O)oc1)N1CCN(c2ccc(F)cc2)CC1	5	4	22	x	3	-4
CCOC(=O)C1=C(CS(=O)(=O)c2ccc(F)c(C)c2)NC(=O)NC1c1ccc(O)c(O)c1 (stereo not given)	9	-3	-11	75*	-3	-5
COc1ccc2[nH]c3c(=O)n(CCCC(=O)NC4CCCCC4C)c(=S)[nH]c3c2c1 (stereo not given)	5	-7	58*	5	-1	-1
O=C(c1ccc2c(c1)[nH]c(=S)n1c3ccccc3nc21)N1CCN(c2ncccn2)CC1	-34	-2	61*	9	2	-2
O=C1C(=O)c2ccc(-c3ccccc3)cc2-c2ccccc21	53	2	97*	0	30	0
O=C(CSc1n[nH]c(-c2ccccc2)n1)Nc1ncc(Br)cc1Br	19	-2	19	1	48*	-4
COc1ccc(S(=O)(=O)Nc2cc(Sc3ncn[nH]3)c(O)c3ccccc23)cc1	x	x	88*	50*	x	x
COC/C=C/C1=CC2=CC(=O)C(C)(OC(=O)c3cnc4ccccc4n3)C(=O)C2=CN1c1ccccc1 (stereo not given)	57	12	26	x	17	14
Nc1ccccc1SC/C=C/CSc1ccccc1N	35	0	6	6	3	-3
O=C(CSc1nc2[nH]ncc2c(=O)n1-c1ccccc1Cl)N1CCCC1	-2	0	6	24	14	12
CN(CCC#N)C(=O)COC(=O)c1c2c(nc3ccccc13)/C(=C/c1ccco1)CC2	33	x	53*	21	13	x
COc1ccccc1Oc1ccc2c(c1)C(=O)N(c1cccc(O)c1)C2=O	30	-2	-30	31*	-4	-2
O=C1/C(=C/c2ccco2)SC(=S)N1c1cccnc1	25	x	84*	21	24	x
NC(=O)CC(NC(=O)Cc1cccc2ccccc12)c1ccc(NC2CCCCCCC2)c([N+](=O)[O-])c1 (stereo not given)	-6	3	45	x	1	-3
CC1c2[nH]c3ccccc3c2CCN1S(C)(=O)=O (stereo not given)	7	1	3	-6	-2	4
NC(=S)N/N=C/c1cccc(O)c1O	6	5	17	40*	12	4
O=c1[nH]c(=O)n(C2CC(O)C(CO)O2)cc1I (stereo not given)	14	x	x	x	-1	x
COC(=O)c1sccc1NC(=O)/C=C/c1c(Cl)cccc1Cl	5	-2	6	-4	4	-6
CC(=O)Nc1nnc(S(=O)(=O)N2CCN(c3ccc([N+](=O)[O-])cc3Cl)CC2)s1	-24	0	10	0	4	1
COc1ccc(NC(=O)CSc2nccn2Cc2ccco2)c(OC)c1	11	-5	10	-6	-7	-6
Cc1ccc(-c2nnn3c2nc(Cl)c2ccccc23)cc1	20	x	8	2	2	x

Screening data as filed in PubChem.
